# Results from different studies.
# Target: Serine/threonine-protein kinase 4 (STK4, Homo sapiens, UniProt Q13043)
# One construct used (Q13043 1-487): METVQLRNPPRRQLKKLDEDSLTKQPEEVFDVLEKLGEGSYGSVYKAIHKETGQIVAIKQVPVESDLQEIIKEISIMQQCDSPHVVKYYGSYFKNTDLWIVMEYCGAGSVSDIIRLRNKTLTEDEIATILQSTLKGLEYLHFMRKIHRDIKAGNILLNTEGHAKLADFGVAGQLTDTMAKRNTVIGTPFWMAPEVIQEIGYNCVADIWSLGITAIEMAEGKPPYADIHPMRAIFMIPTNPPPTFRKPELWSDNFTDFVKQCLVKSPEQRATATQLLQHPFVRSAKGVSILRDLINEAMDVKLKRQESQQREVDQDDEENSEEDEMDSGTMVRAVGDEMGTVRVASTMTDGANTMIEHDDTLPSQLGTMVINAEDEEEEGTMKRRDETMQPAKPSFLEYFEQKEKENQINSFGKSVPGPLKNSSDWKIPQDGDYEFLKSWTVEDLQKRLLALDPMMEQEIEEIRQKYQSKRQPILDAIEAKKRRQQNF
Compound,effect on,method,tested at,remaining binding [%]
O=C1CCc2cc(Nc3cc(OC4CCOCC4)c([N+](=O)[O-])cc3Cl)ccc2N1,cell-free assay,competition with immobilised ligand,1 µM,100
COc1ccnn2ncc(-c3ccnc(N(C)C)n3)c12,binding,,1 µM,100
CCC(=O)N[C@H]1CC[C@@H](C(=O)N(C)c2ccc(-c3nc4ccccc4o3)cc2)C1,cell-free assay,competition with immobilised ligand,1 µM,100
O=C(NCCCN1CCOCC1)c1ccc(Nc2ncc(Cl)c(-c3ccc(Cl)s3)n2)cc1,binding,competition with immobilised ligand,1 µM,90
N[C@@H]1CCN(c2nccc(-c3cnn4ncccc34)n2)C1,binding,,1 µM,100
CCCOc1ccc([C@@H]2[C@@H](C(=O)O)[C@H](c3ccc4c(c3)OCO4)CN2CC(=O)Nc2c(CC)cccc2CC)cc1,cell-free assay,competition with immobilised ligand,1 µM,95
c1cnn2ncc(-c3ccnc(N4CCC45COC5)n3)c2c1,binding,,1 µM,89
Nc1ncc2c(n1)-c1c([nH]c3ccc(C#CC4CC4)cc13)CCCC2,binding,competition with immobilised ligand,1 µM,100
CN(C)c1nccc(-c2cnc3ncccn23)n1,binding,,1 µM,88
CNC(=O)c1ccc(Nc2ncc(C(F)(F)F)c(NCc3nccnc3N(C)S(C)(=O)=O)n2)cc1,cell-free assay,competition with immobilised ligand,0.1 µM,97
Cc1cnc(Nc2ccc(C(=O)N3CCC(N4CCCC4)CC3)cc2)nc1-c1cc2ccccc2s1,binding,competition with immobilised ligand,1 µM,100
COc1cnc(Nc2cccc(S(N)(=O)=O)c2)nc1N1CCN(c2ccccc2)CC1,binding,competition with immobilised ligand,1 µM,100
O=C(c1ccc(Nc2ncc(Cl)c(-c3cc4ccccc4s3)n2)cc1)N1CCC(N2CCCC2)CC1,binding,competition with immobilised ligand,1 µM,100
c1cncc(-c2cccc(Nc3nccc(NC4CCCCC4)n3)c2)c1,binding,competition with immobilised ligand,10 µM,97
Cc1c(C(=O)O)cc(-c2ccc(C3CCNCC3)cc2)c2ccc(-c3ccc(C(F)(F)F)cc3)cc12,binding,competition with immobilised ligand,1 µM,95
O=C(Nc1c[nH]nc1C(=O)NC1CCNCC1)c1cc(F)cc(F)c1,binding,competition with immobilised ligand,1 µM,100
C[C@H]1CCN(c2nccc(-c3cnn4ncccc34)n2)C1,binding,,1 µM,82
COc1cccc(CNC(=O)c2nc3scc(COCc4ccc(C(=O)O)cc4)c3c(=O)[nH]2)c1,cell-free assay,competition with immobilised ligand,1 µM,75
Cc1cnn2ncc(-c3ccnc(N(C)C)n3)c2c1,binding,,1 µM,97
CNC(=O)[C@@H]1CC[C@@H](n2c(-c3ccc4cnccc4c3)nc3ccc(C(=O)NCc4cccc(C(N)=O)c4)cc32)C1,binding,competition with immobilised ligand,1 µM,81
